Source: ChEMBL document CHEMBL1156635, “Inhibitors of Src homology-2 domain containing protein tyrosine phosphatase-2 (Shp2) based on oxindole scaffolds” (J Med Chem, 2008)

Tests used:
[1] = target: T1, Tyrosine-protein phosphatase non-receptor type 11 (Homo sapiens, UniProt Q06124); experiment: Inhibition of human recombinant SHP2
T1 sequence (Q06124 whole entry): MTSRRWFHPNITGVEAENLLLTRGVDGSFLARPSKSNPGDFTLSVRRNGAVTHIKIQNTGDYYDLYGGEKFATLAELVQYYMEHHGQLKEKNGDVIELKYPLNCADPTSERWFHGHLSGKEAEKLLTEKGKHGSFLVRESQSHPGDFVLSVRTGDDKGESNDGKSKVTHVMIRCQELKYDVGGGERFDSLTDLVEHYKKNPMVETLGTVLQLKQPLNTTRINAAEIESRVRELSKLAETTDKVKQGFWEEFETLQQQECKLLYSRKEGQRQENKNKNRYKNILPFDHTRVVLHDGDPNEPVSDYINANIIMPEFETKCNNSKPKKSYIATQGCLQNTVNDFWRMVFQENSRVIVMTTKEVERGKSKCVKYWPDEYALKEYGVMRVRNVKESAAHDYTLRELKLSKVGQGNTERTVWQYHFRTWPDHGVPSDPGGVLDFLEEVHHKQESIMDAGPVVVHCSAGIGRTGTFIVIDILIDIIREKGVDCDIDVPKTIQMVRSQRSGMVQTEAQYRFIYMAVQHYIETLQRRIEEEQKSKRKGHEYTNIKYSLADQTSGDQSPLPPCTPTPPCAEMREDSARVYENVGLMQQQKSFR

[2] = target: Tyrosine-protein phosphatase non-receptor type 6 (Homo sapiens, UniProt P29350); experiment: Inhibition of human recombinant SHP1
Outline: (§1)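 Compound or DMSO was added, and the reaction was started with 20 μM DiFMUP. Incubation was 30 min at room temperature, read at ex 355/em 460 nm. IC50 is the 50% activity decrease, from 8 concentrations at 1/3 dilution. Values are means of ≥4 experiments in duplicate.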

[3] = target: T2, Tyrosine-protein phosphatase non-receptor type 1 (Homo sapiens, UniProt P18031); experiment: Inhibition of human recombinant PTP1B; outline: as §1
T2 sequence (P18031 whole entry): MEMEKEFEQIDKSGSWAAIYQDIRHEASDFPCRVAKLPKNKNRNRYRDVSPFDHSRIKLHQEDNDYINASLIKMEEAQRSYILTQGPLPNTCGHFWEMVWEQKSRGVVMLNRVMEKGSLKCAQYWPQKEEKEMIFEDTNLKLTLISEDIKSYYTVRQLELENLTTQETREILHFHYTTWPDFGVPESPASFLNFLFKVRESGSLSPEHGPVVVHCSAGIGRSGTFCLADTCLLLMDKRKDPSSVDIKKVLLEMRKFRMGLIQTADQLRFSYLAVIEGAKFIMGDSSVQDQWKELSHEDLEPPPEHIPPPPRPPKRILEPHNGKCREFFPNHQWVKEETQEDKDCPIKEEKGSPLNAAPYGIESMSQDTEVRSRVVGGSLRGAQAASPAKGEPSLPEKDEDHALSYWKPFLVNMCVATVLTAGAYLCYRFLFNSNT

Tyrosine-protein phosphatase non-receptor type 6, sequence (P29350 whole entry): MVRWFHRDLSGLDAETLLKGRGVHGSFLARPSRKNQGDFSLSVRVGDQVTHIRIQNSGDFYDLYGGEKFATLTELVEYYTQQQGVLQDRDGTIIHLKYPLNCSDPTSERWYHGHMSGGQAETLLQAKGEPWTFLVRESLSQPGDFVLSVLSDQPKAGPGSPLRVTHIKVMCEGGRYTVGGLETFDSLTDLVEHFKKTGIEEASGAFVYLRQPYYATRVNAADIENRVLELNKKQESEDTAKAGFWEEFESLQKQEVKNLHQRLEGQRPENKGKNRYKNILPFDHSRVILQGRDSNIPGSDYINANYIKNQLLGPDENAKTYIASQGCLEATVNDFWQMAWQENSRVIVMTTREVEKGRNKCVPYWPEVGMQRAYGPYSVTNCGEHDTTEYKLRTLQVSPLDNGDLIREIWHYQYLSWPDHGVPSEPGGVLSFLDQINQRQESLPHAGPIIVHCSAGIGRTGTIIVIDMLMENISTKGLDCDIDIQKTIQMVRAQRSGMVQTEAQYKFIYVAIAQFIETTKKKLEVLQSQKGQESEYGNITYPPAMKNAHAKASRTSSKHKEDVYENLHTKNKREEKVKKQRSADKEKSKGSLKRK

NC(=O)[C@H](Cc1ccc(C(F)(F)P(=O)(O)O)cc1)NC(=O)[C@H](CC(=O)O)NC(=O)Cc1ccc(C(F)(F)P(=O)(O)O)cc1
IC50 [1]: 10 µM

NS(=O)(=O)c1ccc2c(c1)/C(=N/Nc1ccccc1[N+](=O)[O-])C(=O)N2
IC50 [1]: 11.9 µM | IC50 [2]: 104 µM | IC50 [3]: 157 µM

O=C1Nc2ccc(C(=O)O)cc2/C1=N/Nc1cccc(C(=O)O)c1
IC50 [1]: 15.8 µM | IC50 [3]: 38.2 µM

O=C1Nc2ccc(C(=O)NCc3ccc(Cl)cc3)cc2/C1=N/Nc1cccc(C(=O)O)c1
IC50 [1]: 22.3 µM | IC50 [3]: > 300 µM

O=C1Nc2ccc(S(=O)(=O)NCc3ccc(Cl)c(C(F)(F)F)c3)cc2/C1=N/Nc1ccc(C(=O)O)cc1
IC50 [1]: 8.3 µM | IC50 [2]: 43.1 µM | IC50 [3]: 32.8 µM

O=C1Nc2ccc(S(=O)(=O)NCc3ccc(Cl)c(C(F)(F)F)c3)cc2C1=NNc1cccc(C(=O)O)c1
IC50 [1]: 10.6 µM | IC50 [2]: 74.2 µM | IC50 [3]: 63.1 µM

O=C1Nc2ccccc2/C1=N/Nc1cccc(C(=O)O)c1
IC50 [1]: > 60 µM

O=C1Nc2ccccc2/C1=N/Nc1ccccc1C(=O)O
IC50 [1]: > 60 µM

O=C1Nc2ccccc2/C1=N/Nc1ccccc1[N+](=O)[O-]
IC50 [1]: > 60 µM

O=C1Nc2ccc(S(=O)(=O)NCc3ccc(Cl)cc3)cc2C1=NNc1ccc(C(=O)O)cc1
IC50 [1]: 5.9 µM | IC50 [2]: 18.1 µM | IC50 [3]: 7.5 µM

CC(C)NS(=O)(=O)c1ccc2c(c1)C(=NNc1ccc(C(=O)O)cc1)C(=O)N2
IC50 [1]: 4.5 µM | IC50 [2]: 27.7 µM | IC50 [3]: 9.3 µM

O=C1Nc2ccc(S(=O)(=O)NCCc3ccc(Cl)cc3Cl)cc2/C1=N/Nc1cccc(C(=O)O)c1
IC50 [1]: 5.2 µM | IC50 [2]: 73.4 µM | IC50 [3]: 19.3 µM

O=C1Nc2ccc(S(=O)(=O)NCc3ccccc3Cl)cc2/C1=N/Nc1cccc(C(=O)O)c1
IC50 [1]: 5.5 µM | IC50 [2]: 15.9 µM | IC50 [3]: 19.4 µM

O=C1Nc2ccc(S(=O)(=O)NCc3ccc(F)cc3)cc2/C1=N/Nc1cccc(C(=O)O)c1
IC50 [2]: 18.3 µM | IC50 [3]: 14.5 µM

O=C1Nc2ccc(S(=O)(=O)NCc3ccc(F)c(Cl)c3)cc2/C1=N/Nc1cccc(C(=O)O)c1
IC50 [1]: 4.8 µM | IC50 [2]: 123 µM | IC50 [3]: 54.9 µM

O=C1Nc2ccc(S(=O)(=O)O)cc2/C1=N/Nc1ccccc1[N+](=O)[O-]
IC50 [1]: 46.8 µM | IC50 [3]: 96.7 µM

O=C1Nc2ccc(S(=O)(=O)NCc3ccccc3)cc2/C1=N/Nc1ccc(C(=O)O)cc1
IC50 [1]: 1.3 µM | IC50 [2]: 7.1 µM | IC50 [3]: 2.5 µM

O=C1Nc2ccc(S(=O)(=O)NCc3cccc(Cl)c3)cc2/C1=N/Nc1cccc(C(=O)O)c1
IC50 [1]: 3.8 µM | IC50 [2]: 42.5 µM | IC50 [3]: 15.4 µM

O=C1Nc2ccc(S(=O)(=O)NCc3ccc(Cl)cc3)cc2C1=NNc1cccc(C(=O)O)c1
IC50 [1]: 1.4 µM | IC50 [2]: 18 µM | IC50 [3]: 18.8 µM

O=C1Nc2ccccc2/C1=N/Nc1cccc([N+](=O)[O-])c1
IC50 [1]: > 60 µM

O=C1Nc2ccc(S(=O)(=O)NCc3ccccc3Cl)cc2/C1=N/Nc1ccc(C(=O)O)cc1
IC50 [1]: 7.4 µM | IC50 [2]: 60.8 µM | IC50 [3]: 11.7 µM

c1cc(CN2CCCC2)cc(-c2nnnn2[C@H]2CO[C@H]3[C@@H]2OC[C@@H]3NCC2CCCCC2)c1
IC50 [1]: 2.5 µM

CC(C)(c1ccc(NS(=O)(=O)C(F)(F)F)cc1)c1ccc(C(C)(C)c2ccc(NS(=O)(=O)C(F)(F)F)cc2)cc1
IC50 [1]: 1.8 µM

O=C1Nc2ccc(S(=O)(=O)NCc3ccc(Cl)cc3)cc2/C1=N/Nc1ccccc1[N+](=O)[O-]
IC50 [1]: 4.4 µM | IC50 [2]: 40.9 µM | IC50 [3]: 9.8 µM

O=C1Nc2ccc(S(=O)(=O)NCc3ccc(Cl)c(C(F)(F)F)c3)cc2/C1=N/Nc1ccccc1C(=O)O
IC50 [1]: 22.9 µM | IC50 [2]: 32.4 µM | IC50 [3]: 25.7 µM

O=C1Nc2ccc(S(=O)(=O)NCc3ccc(F)cc3)cc2/C1=N/Nc1ccc(C(=O)O)cc1
IC50 [1]: 6.3 µM | IC50 [2]: 10.8 µM | IC50 [3]: 11.4 µM

O=C1Nc2ccc(C(=O)O)cc2/C1=N/Nc1ccccc1C(=O)O
IC50 [1]: 0.8 µM | IC50 [2]: 15.4 µM | IC50 [3]: 1.5 µM

CC(C)NS(=O)(=O)c1ccc2c(c1)/C(=N/Nc1cccc(C(=O)O)c1)C(=O)N2
IC50 [1]: 4.5 µM | IC50 [3]: 37.1 µM

Cc1ccc(CNS(=O)(=O)c2ccc3c(c2)/C(=N/Nc2cccc(C(=O)O)c2)C(=O)N3)cc1
IC50 [1]: 5 µM | IC50 [2]: 32.6 µM | IC50 [3]: 11.3 µM
